# Compound activity (PubChem BioAssay)
# OX1R antag-1 – human HCRTR1 antagonism; O43613; CHO/OX1R cells, Fluo-8 calcium fluorescence, orexin A; inhibition, % at 5 µM; hit rate 0.43% among 330,000;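 active = inhibition above its plate's threshold, mean inhibition of all tested compounds on the plate plus 3 SD, cut at about 37% in these data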;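 also: 0% = orexin A challenge wells and 100% = SB-334867-A antagonist wells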
# Target sequence (O43613 whole entry, looked up): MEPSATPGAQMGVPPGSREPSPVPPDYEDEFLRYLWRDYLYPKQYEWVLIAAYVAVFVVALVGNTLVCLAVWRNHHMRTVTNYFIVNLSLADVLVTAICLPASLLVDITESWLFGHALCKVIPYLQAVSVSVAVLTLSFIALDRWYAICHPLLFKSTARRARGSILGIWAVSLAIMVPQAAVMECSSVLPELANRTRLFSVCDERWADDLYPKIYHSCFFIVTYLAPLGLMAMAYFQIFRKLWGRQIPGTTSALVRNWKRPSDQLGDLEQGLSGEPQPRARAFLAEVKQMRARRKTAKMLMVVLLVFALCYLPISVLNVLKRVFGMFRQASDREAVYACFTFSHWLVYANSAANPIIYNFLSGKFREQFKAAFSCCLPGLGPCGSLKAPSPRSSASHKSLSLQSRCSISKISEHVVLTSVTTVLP
# TAAR1 ag – human TAAR1 agonism; Q96RJ0; CHO RD-HGA16 TAAR1, Fluo-8 calcium fluorescence; vehicle wells 0%, saturating PEA agonist 100%; activation, % at 3 µM; hit rate 0.99% among 360,000;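 active = activation above the mean activation of all test compounds in the run plus 3 SD, cut at about 38% in these data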
#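 Signal – calcium-sensitive Fluo-8 signal, excitation 470-495, emission 515-575 nm · System – RD-HGA16 (CHO) cells co-expressing Gα16 and hTAAR1 · Incubation – 17-24 h seeding, 75 min 37 °C dye, 30 min RT · Compound dosing – 3 µM single concentration · Repeats – no replicates (n 1)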
# TAAR1 antagonist – human TAAR1 antagonism. Q96RJ0. CHO RD-HGA16 TAAR1, Fluo-8 calcium fluorescence, antagonist. inhibition, % at 3 µM. hit rate 1.5% among 360,000. AID 624466;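 active = inhibition above a per-plate cutoff, the mean inhibition of test compounds on that plate plus 3 SD, cut at about 49% in these data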;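 also: 0% = DMSO plus EC80 beta-PEA response and 100% = DMSO alone without agonist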
#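 Test system: RD-HGA16 CHO cells with stable hTAAR1 and Gα16 / Probe or stimulus: EC80 β-phenethylamine stimulus / Times: seeding 17-24 h prior, 75-min 37 °C, 30-min RT dye loading / Detection: Fluo-8 calcium-sensitive fluorescence / Read-out basis: % inhibition scaled between DMSO and EC80 PEA controls / Repeats: singlicate, one well per test compound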
# NTR1 agonist – NTR1 (human) agonism; P30989; activation, % at 20 µM; AID 493036; NTR1-U2OS beta-arrestin-GFP spot imaging, agonist mode; hit rate 0.17% among 330,000;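 active = activation at or above 40% of the spot to cytoplasm intensity ratio, with at least 20 cells analyzed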;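 also: 0% = DMSO without peptide and 100% = 100 nM NTR1 peptide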
# OX1R antag-2 – antagonists of human orexin 1 receptor (OX1R); hit rate 1.8% among 330,000; O43613; OX1R-expressing cells, FRET antagonist read-out; inhibition, % at 6.6 µM; in the data active = inhibition mostly above about 38%, no sharp cut-off; inactive = mostly below about 40%;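 also: 0% = agonist challenge alone and 100% = reference antagonist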
# CHO parental Ca – counter-screen: ATP calcium response change in parental CHO cells | hit rate 0.63% among 330,000 | inhibition, % at 5.6 µM | parental CHO-K1, ATP-induced calcium, Fluo-8 fluorescence;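 active = inhibition above that plate's mean sample inhibition plus 3 SD, cut at about 26% in these data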;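 also: 0% = ATP-challenged DMSO wells and 100% = DMSO wells without ATP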
#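 Material: Parental CHO cells | Reagent: ATP | Compound dosing: Single nominal dose of 5.6 µM per compound | Detection: Intracellular calcium via Fluo-8 no-wash fluorescent dye | Read-out: % inhibition of ATP-induced calcium mobilization | Benchmarks: Low control ATP plus DMSO, high control DMSO only | Replicates: Singlicate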
# Active calls of the source: *; nt = no result given. Rows were chosen to be rich in hits. Some 4% of all compounds tested hit in one or more screens of this group.
SMILES,OX1R antag-1,TAAR1 ag,TAAR1 antagonist,NTR1 agonist,OX1R antag-2,CHO parental Ca
C#CCN1CC(COCCCC)Oc2cccc(F)c2S1(=O)=O (stereo not given),nt,-2,2,nt,nt,nt
O=C(Cc1cccc(NC(=O)C2CCN(C(=O)C3CCCCC3)CC2)c1)Nc1cccc(C(=O)N2CCCC2)c1,1,11,-6,-1,2,-5
CCCOc1ccc(-c2csc3nc[nH]c(=O)c23)cc1,-9,0,4,5,11,1
COc1ccc(OC)c(S(=O)(=O)NCC(c2cccs2)N2CCc3ccccc3C2)c1 (stereo not given),-17,1,-7,2,29,-33
COc1cc(/C=C/C(=O)OCC(=O)N(CC(C)C)c2c(N)n(Cc3ccccc3)c(=O)[nH]c2=O)ccc1O,nt,25,49*,nt,nt,nt
CC(=O)N1CCN(C2=NC(=O)/C(=C\c3cccs3)S2)CC1,1,4,9,1,41*,-5
CCOC(=O)c1cn(CC)c2cc(Cl)c([N+](=O)[O-])cc2c1=O,-10,0,-4,-1,55*,-2
COC(=O)c1ccc(NC(=O)c2cccc(N3C(=O)CCC3=O)c2)cc1,nt,2,-6,-1,nt,nt
CN(CC(=O)Nc1ccc(Cl)c(C(F)(F)F)c1)C(=O)COC(=O)C1CC2CCCC(C1)C2=O (stereo not given),6,18,13,0,11,-2
O=C(Nc1cccc2cccnc12)c1ccc(Br)o1,9,7,-10,3,75*,-16
O=c1[nH][nH]c(C(F)(F)F)c1C=NCc1cccc(Cl)c1,-13,43*,11,-7,13,-11
CC(C)S(=O)(=O)c1cnc(-c2ccccn2)nc1N,2,0,3,2,8,2
Cc1ccc(CNC(=O)CN(C)S(=O)(=O)c2cccc3nsnc23)cc1,-19,13,-21,0,71*,-21
COCCC1CCCCN1C(=O)c1cc(COc2ccc(-n3cncn3)cc2)on1 (stereo not given),22,6,10,1,47,53*
Cc1noc(C)c1CN1C(=O)c2ccc([N+](=O)[O-])cc2C1=O,-15,-1,7,1,53*,-5
C[C@@H]1CCCCO[C@H](CN(C)S(=O)(=O)c2cn(C)cn2)[C@@H](C)CN([C@H](C)CO)C(=O)c2cc(NC(=O)CCCN(C)C)ccc2O1,nt,2,7,nt,nt,nt
O=[N+]([O-])c1ccc2ncnc(N3CCN(Cc4ccc5c(c4)OCO5)CC3)c2c1,-20,2,3,2,56*,-4
Clc1ccc(COn2c(-c3ccccc3)nc3ccccc32)cc1,-5,6,19,10,54*,-8
OC(COC(c1ccccc1)c1ccccc1)CN1CCc2ccccc2C1 (stereo not given),-57,5,-1,-1,12,-24
CC(=O)Nc1ccc(S(=O)(=O)Nc2ccc(Cc3ccncc3)cc2)cc1,-9,6,21,0,0,5
CCCc1nnc2n1N=C(c1ccc(C)cc1)CS2,-26,0,-91,0,20,-12
Cc1ccccc1NC(=O)c1cc2c(C)nc3ccccc3c2o1,-36,10,18,-1,9,-19
O=C(Nc1ccc(S(=O)(=O)Nc2ncccn2)cc1)c1ccccc1NS(=O)(=O)c1ccc(F)cc1,-6,2,-4,0,10,3
O=C(OCC(=O)c1c[nH]c2ccccc12)c1ccc([N+](=O)[O-])s1,2,25,7,2,51*,-2
O=C(c1cc(COc2cccc3cnccc23)on1)N1CCCC(CCCO)C1 (stereo not given),26,12,37,1,51,59*
Cc1ccc(Nc2ccc3nonc3c2[N+](=O)[O-])cc1,-7,2,-3,1,64*,-17
COc1cc(S(=O)(=O)NCc2ccncc2)ccc1Br,11,2,5,0,8,31*
O=C(COC(=O)CN1C(=O)NC2(CCCC2)C1=O)Nc1ccc(C(F)(F)F)cc1[N+](=O)[O-],-18,10,29,-1,41*,-5
Cc1cccc(NC(=O)CCCC(=O)OC(C)C(=O)c2ccccc2)c1 (stereo not given),-5,15,11,-1,13,-13
CCOC1=C2[C@H](c3ccccc3)N(S(=O)(=O)c3ccc(C)cc3)C[C@H]2n2c(=O)n(-c3ccccc3)c(=O)n2C1,nt,0,-32,nt,nt,nt
